Screening data as filed in PubChem.
MEKK2 WT-MEK5: modulators of MEK5 binding to wildtype MEKK2, primary screen, biochemical, multiplex bead flow cytometry, Alexa488-MEK5; actives 1.1% (n = 290,000); Alexa488-MEK5 binding to MEKK2 WT; actives lie on both sides; binding response (% of control), % at 10 µM; Mitogen-activated protein kinase kinase kinase 2 (Homo sapiens), Q9Y2U5; AID 1531, 2009; in the data active means binding response below about 67% or above about 130%
NS3 helicase inh: inhibitors of HCV NS3 helicase, primary screen, biochemical, Cy5 molecular beacon fluorescence; NS3 helicase DNA unwinding; inhibition, % at 10.9 µM; actives 0.56% (n = 290,000);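 active means inhibition above the mean of all tested compounds plus 3 SD, set per campaign, cut at about 35% in these data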;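 further: 0% = DMSO wells and 100% = thioflavine S control wells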
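System: HCV NS3 helicase fragment; control set: DMSO and thioflavine S; technique: Cy5 fluorescence at 0 and 60 min, beacon hairpin quenching; reagent: beacon DNA duplex substrate plus ATP; replicates: singlicate; schedule: 1 h reaction at 25 °C, ATP-initiated; medium: MOPS buffer pH 6.5 with MgCl2, DTT, Tween20, BSA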
FID counter: compounds displacing fluorescent DNA intercalator, primary screen, artefact control for HCV NS3 helicase inhibitor project, biochemical, FID fluorescence; actives 0.17% (n = 290,000); inhibition, % at 7.9 µM; DNA fluorescent intercalator displacement; AID 1845, 2009; in the data active means inhibition above about 37%;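 further: 0% = vehicle and 100% = reference compound; higher means more ethidium bromide displaced from hairpin DNA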
MEKK2mut PB1 HTS: MEK5 binding signal on mutant MEKK2 PB1, primary screen, biochemical, multiplex bead flow cytometry, Alexa488-MEK5; Alexa488-MEK5 binding to MEKK2 mutant; actives 0.35% (n = 290,000); percent response, % at 10 µM; in the data active means percent response above about 24%, passing the limit was not always enough
T cruzi inh: inhibitors of intracellular T. cruzi growth, primary screen, luminescence, NIH3T3 host cells | T. cruzi beta-gal in NIH3T3, 90 h | inhibition, % (test concentration not listed) | actives 1.4% (n = 300,000) | AID 1885, 2009;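 active means mean inhibition across valid replicates above about 55%, limit read from the data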;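 further: signal also drops with host cell toxicity which is not excluded here; 0% = plate median of DMSO wells and 100% = zero luminescence signal; higher percent means less beta-gal luminescence so fewer parasites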
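compound dosing = single 50 nL compound addition per well in DMSO | material = NIH/3T3 host cells with β-galactosidase reporter T. cruzi | input = 5,000 host fibroblasts per well | timing = ≥90 h infection period, 3 h prior cell attachment | read-out basis = percent inhibition of parasite-derived β-gal signal | detection = GalScreen β-gal luminescence, detergent lysis, 60 min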
MEKK3 PB1 HTS: modulators of MEKK3-MEK5 PB1 binding, primary screen, biochemical, wildtype MEKK3, multiplex bead flow cytometry, Alexa488-MEK5. Mitogen-activated protein kinase kinase kinase 3 (Homo sapiens), Q99759. bead-based flow cytometry, Alexa488-MEK5 binding to MEKK3; actives lie on both sides; 0 = blocked by unlabeled MEK5, 100 = vehicle. binding response (% of control), % at 10 µM. actives 1.4% (n = 290,000). AID 1529, 2009;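 active means binding response more than 3 SD above or below the average of its plate-row segment, actives on both sides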;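 further: Alexa488 bead fluorescence after subtracting the streptavidin-only scavenger bead signal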
Target sequence (Q99759 whole entry, looked up): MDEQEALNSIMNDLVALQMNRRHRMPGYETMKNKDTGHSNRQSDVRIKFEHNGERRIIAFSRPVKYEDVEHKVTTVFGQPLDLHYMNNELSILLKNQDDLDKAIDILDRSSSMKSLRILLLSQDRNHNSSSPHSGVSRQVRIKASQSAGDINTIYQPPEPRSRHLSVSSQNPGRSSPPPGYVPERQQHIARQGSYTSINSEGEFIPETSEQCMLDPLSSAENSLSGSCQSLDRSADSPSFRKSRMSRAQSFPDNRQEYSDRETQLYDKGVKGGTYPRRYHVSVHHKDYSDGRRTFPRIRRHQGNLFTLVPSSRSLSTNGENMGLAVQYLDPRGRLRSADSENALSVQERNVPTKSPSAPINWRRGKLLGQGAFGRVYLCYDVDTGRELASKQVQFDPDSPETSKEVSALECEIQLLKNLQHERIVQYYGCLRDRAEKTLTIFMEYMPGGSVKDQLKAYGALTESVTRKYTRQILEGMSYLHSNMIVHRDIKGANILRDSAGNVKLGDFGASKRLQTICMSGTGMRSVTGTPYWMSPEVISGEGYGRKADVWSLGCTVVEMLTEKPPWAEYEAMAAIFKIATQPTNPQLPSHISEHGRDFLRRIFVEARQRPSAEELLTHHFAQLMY
MEKK2wt confirm: modulators of MEK5 binding to wildtype MEKK2, confirmation, biochemical, single concentration, multiplex bead flow cytometry; shares compounds with MEKK3 PB1 HTS; Alexa488-MEK5 binding to MEKK2 WT; actives lie on both sides; binding response (% of control), % at 10 µM; actives 2.4% (n = 5,900); AID 1892, 2009; in the data active means binding response below about 16% or above about 210%; inactive means in between
MEKK2mut-MEK5: mutant MEKK2 PB1-MEK5 binding signal retest – biochemical, single concentration, multiplex bead flow cytometry, confirmation | actives 2% (n = 5,900) | percent response, % at 10 µM | shares compounds with MEKK3 PB1 HTS | Alexa488-MEK5 binding to MEKK2 mutant; in the data active means percent response mostly above about 71%, no sharp cut-off; inactive means mostly below about 38%;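 further: higher means compound restores mutant binding toward wildtype level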
MEKK3 confirm: MEKK3 wild-type PB1 binding to MEK5, inhibitors, confirmation, biochemical, bead multiplex flow cytometry, single concentration, wildtype; shares compounds with MEKK3 PB1 HTS; binding response (% of control), % at 10 µM; Alexa488-MEK5 binding to MEKK3; active compounds read low; actives 1.8% (n = 5,900);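 active means binding response below 72% of control, or above a set upper limit, though filed actives all read lower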;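 further: 100% = DMSO only wells and 0% = binding blocked by excess unlabeled MEK5; lower values mean stronger disruption of MEK5 binding to MEKK3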
An asterisk follows results filed as active; . = no result shown; [ ] = another dose, or the depositor's remark. Compounds with a hit are over-represented: about 4.1% of the library has one in this group of screens.

SMILES	MEKK2 WT-MEK5	NS3 helicase inh	FID counter	MEKK2mut PB1 HTS	T cruzi inh	MEKK3 PB1 HTS	MEKK2wt confirm	MEKK2mut-MEK5	MEKK3 confirm
O=c1c(/C=C(\O)c2ccccc2)nc2ccccc2n1-c1ccccc1	58*[inhibitor]	10	3	-19	13	81*[inhibitor]	66	-18	85
CCOC(=O)c1c(CSCc2ccccc2)oc2ccc(O)c(CN(C)C)c12	137*	-71	31	18	39	104	139	21	106
COc1cc(C)ccc1OCCCOc1c(Cl)cccc1Cl	106	-15	-2	0	21	133*	102	-2	102
Cc1noc(NC(=O)c2cccc(Cl)c2Cl)c1C#N	85	-5	-3	-2	2	73*[inhibitor]	100	1	101
CCOc1cc(/C=N/Nc2nc(Nc3ccccc3)nc(N3CCCCC3)n2)ccc1OCC(=O)O	110	15	-1	0	8	122	.	.	.
Cc1c(CCOC(=O)C23CC4CC(CC(C4)C2)C3)sc[n+]1Cc1ccccc1	112	-39	12	2	1	102	.	.	.
COc1cccc(NC(=S)NCCN2CCOCC2)c1	116	4	-1	1	-1	141*	105	9	106
CCCCC1=CC2=C(c3ccco3)C(=O)C(C)(OC(=O)c3ccc(OC)cc3)C(=O)C2=CN1CCN1CCOCC1 (stereo unspecified)	142*	.	.	6	3	95	108	2	94
O=C(NCC(=O)N1CCN(S(=O)(=O)c2ccccc2)CC1)c1ccc(Br)o1	.	.	.	.	0	.	.	.	.
Nc1[nH]n(-c2ccccc2)c(=O)c1N=Nc1ccc2c(c1)OCCO2	80	-3	6	-9	24	75*[inhibitor]	98	-2	103
CCC1=C(OC(=O)N(CC)CC)N2C(=O)OC(=NCCc3c[nH]c4ccccc34)[C@]2(Cc2ccccc2)[C@H]2C1=CC[C@H]1C(=O)N(CC(=O)OC)C(=O)[C@H]12	2.0*[inhibitor]	.	.	0	19	2.0*[inhibitor]	98	-4	99
O=C(CN(Cc1ccc(Cl)cc1)C(=O)CNS(=O)(=O)c1ccc(F)cc1)NCC1CCCO1 (stereo unspecified)	104	-3	-34	6	5	104	.	.	.
COc1cccc(C(=O)Nc2ccc(S(=O)(=O)Nc3cc(C)nc(C)n3)cc2)c1	99	2	-10	3	-10	101	.	.	.
O=C(Nc1nc(-c2cccc([N+](=O)[O-])c2)cs1)C(c1ccccc1)c1ccccc1	106	1	0	-5	53	94	.	.	.
COc1ccc(NC(=O)CSCc2cc(=O)n3cc(C)sc3n2)cc1	105	4	-6	0	6	101	.	.	.
Cc1csc(NC(=O)CCn2c(=O)sc3ccccc32)n1	81	0	-7	-7	-2	70*[inhibitor]	100	2	102
COc1ccccc1NCC(=O)N/N=C/C=C/c1ccccc1	96	4	-6	3	-2	70*[inhibitor]	99	-3	99
COc1cc(C2C=C(c3cccs3)Nc3ncnn32)cc(OC)c1OC (stereo unspecified)	96	-4	-8	-7	.	104	.	.	.
COc1ccc(N2CCN(C(=O)CSc3nnc4c(C)cc5ccc(C)c(C)c5n34)CC2)cc1	51	-3	-35	-21	-2	36*[inhibitor]	98	-2	96
CN1CCc2c(sc3c2C(=O)NC(c2ccco2)N3)C1 (stereo unspecified)	95	-8	8	-1	-18	97	.	.	.
COc1ccc(N2C(=O)C3ON(C4SC(=S)N(C)C4(C)C)C(c4ccc(Cl)cc4)C3C2=O)cc1 (stereo unspecified)	108	-2	-3	0	4	151*	99	-2	98
COc1ccc(Nc2c3c(nc4c(-c5ccccc5)c(C)nn24)CCC3)cc1	116	5	-2	0	39	128*	98	0	106
Cc1c(OCC(=O)NCCN2CCOCC2)ccc2c1oc(=O)c1ccccc12	101	-1	6	1	16	102	.	.	.
CC(C)CCNC(=O)Cc1csc(-c2ccccc2)n1	3.0*[inhibitor]	-8	-21	-46	-1	2.0*[inhibitor]	92	-6	91
O=C(CCC(=O)N1CCOc2ccccc21)NCc1cccnc1	106	0	-5	0	4	102	.	.	.
SMILES	MEKK2 WT-MEK5	NS3 helicase inh	FID counter	MEKK2mut PB1 HTS	T cruzi inh	MEKK3 PB1 HTS	MEKK2wt confirm	MEKK2mut-MEK5	MEKK3 confirm
CC1(OC(=O)C2CCCC2)C(=O)C=C2C=C(c3ccsc3)N(C3CCCCC3)C=C2C1=O (stereo unspecified)	92	.	.	-7	29	80*[inhibitor]	90	-7	94
CCC(=O)Nc1ccc(C(=O)NNC(=O)C2CCCCC2)cc1	98	-2	-1	-1	.	99	.	.	.
COC(=O)c1ccccc1NC(=O)C1CC(=O)N(c2ccc(F)cc2)C1 (stereo unspecified)	98	-7	-5	-6	4	99	.	.	.
COc1cccc(CC2(CO)CCCN(Cc3ccccc3Cl)C2)c1 (stereo unspecified)	100	0	-5	8	26	102	.	.	.
Nc1ccc(S(=O)(=O)NC2(C(F)(F)F)NC(=O)N(Cc3ccccc3)C2=O)cc1 (stereo unspecified)	106	5	-8	10	-1	105	.	.	.
CCO/C(C)=C1/SC(=S)NC1=O	107	11	0	0	-4	104	.	.	.
c1nc(NCC2(N3CCOCC3)CCCCC2)c2ccsc2n1	117	3	2	4	3	123*	106	7	108
